The source made the active and inactive calls.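 The calls were made as follows, unless noted: active = fluorescence slope higher than the sample average by over 3 SD (cut at about -0.22 in these data, passing the limit was not always enough); inactive = the rest.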
How the values were obtained:
[1] = inhibitors of TNFa-induced NFkB p65 translocation, primary screen, imaging, HUVEC, MLSMR starter and 10KST1 sets (AID 438;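 active = inhibition above 20% together with a positive visual image hit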;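 also: compound added about 3h40 before a 20 min TNFalpha stimulation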;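 as to inhibition: signal is the nuclear over cytoplasmic p65 intensity ratio per well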); settings: HUVEC TNFa-induced p65 nuclear translocation; cell count: measured here: nuclei count (cytotoxicity indicator), at 2.08 µM; inhibition: at 2 µM, stronger effect = higher value, 0% TNFa-plus-vehicle, 100% no-TNFa wells
[2] = inhibitors of E-selectin induction by TNFa, primary screen, imaging, HUVEC, immunofluorescence, MLSMR starter and 10KST1 sets (AID 487;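 active = visually confirmed hit in the image check and inhibition above 20%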;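 as to inhibition: signal is fraction of cell area covered by stained E-selectin grains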;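 as to nuclei count: 100% = median nuclei count of all wells on the same plate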); settings: HUVEC TNFalpha-induced E-selectin immunofluorescence imaging, at 2 µM; inhibition: stronger effect = higher value; nuclei count: measured here: cell number, toxicity
[3] = DUSP6 inhibitors restoring Erk phosphorylation by chemical complementation, primary imaging in DUSP6-transfected HeLa (AID 609;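 active = compounds giving at least 50% inhibition in the cell-based MKP-3 phosphatase rescue imaging test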;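 as to inhibition: phospho-Erk level distribution per well compared with pooled transfected vehicle control wells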); settings: HeLa MKP-3 transfected, phospho-Erk imaging KS statistic, at 10 µM, cells stimulated with TPA for 15 min
[4] = target: Dual specificity protein phosphatase 6 (Homo sapiens) (UniProt Q16828); assay: as above; settings: HeLa MKP-3 transfected, phospho-Erk imaging KS statistic; at 10 µM; stronger effect = higher value; cells stimulated with TPA for 15 min
Chain of Dual specificity protein phosphatase 6 (Homo sapiens) (Q16828 whole entry, looked up): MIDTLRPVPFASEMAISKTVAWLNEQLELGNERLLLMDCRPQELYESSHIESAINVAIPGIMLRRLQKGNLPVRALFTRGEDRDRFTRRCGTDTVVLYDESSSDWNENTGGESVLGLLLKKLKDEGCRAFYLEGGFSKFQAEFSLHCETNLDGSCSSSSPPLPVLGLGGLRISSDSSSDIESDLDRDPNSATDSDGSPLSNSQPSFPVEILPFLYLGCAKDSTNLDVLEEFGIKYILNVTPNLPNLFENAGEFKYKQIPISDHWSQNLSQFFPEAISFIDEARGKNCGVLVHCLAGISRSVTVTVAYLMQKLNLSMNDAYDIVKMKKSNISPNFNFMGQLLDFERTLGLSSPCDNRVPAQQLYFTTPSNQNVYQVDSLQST

[5] = target: Voltage-gated potassium channel subunit beta-2 (Rattus norvegicus) (UniProt P62483); assay: KvBeta enzyme negative modulators, primary screen, biochemical, NADPH fluorescence (AID 622); settings: recombinant KvBeta, 4-cyanobenzaldehyde reduction, at 10 µM, stronger effect = higher value;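 also: slope of raw intensity against log time taken from 70 to 1610 s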
Chain of Voltage-gated potassium channel subunit beta-2 (Rattus norvegicus) (P62483 whole entry, looked up): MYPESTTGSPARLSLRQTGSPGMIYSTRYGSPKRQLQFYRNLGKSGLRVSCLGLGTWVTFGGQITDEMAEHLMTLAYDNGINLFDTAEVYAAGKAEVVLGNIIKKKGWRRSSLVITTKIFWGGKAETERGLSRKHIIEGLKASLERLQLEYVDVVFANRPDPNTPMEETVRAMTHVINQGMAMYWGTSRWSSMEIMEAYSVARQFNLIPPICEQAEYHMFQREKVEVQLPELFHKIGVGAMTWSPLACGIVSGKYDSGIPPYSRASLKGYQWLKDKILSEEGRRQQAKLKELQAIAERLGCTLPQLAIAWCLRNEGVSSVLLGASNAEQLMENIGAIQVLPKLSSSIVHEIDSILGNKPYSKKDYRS

[6] = target: Voltage-gated potassium channel subunit beta-2 (Rattus norvegicus) (UniProt P62483); assay: KvBeta positive modulators, primary screen, biochemical, NADPH fluorescence (AID 623;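 active = NADPH fluorescence slope more negative than the mean of all samples by about 3 SD, 99.7% confidence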;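 also: fluorescence intensity change per second fitted from 20 to 320 s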); settings: Recombinant KvBeta, NADPH fluorescence decrease slope, 10 min; at 10 µM; stronger effect = lower value
[7] = target: Alpha-2C adrenergic receptor (Homo sapiens) (UniProt P18825); assay: modulators of alpha2C/GIRK thallium flux, primary screen, cell-based, HEK293 alpha2C/GIRK1/2 (AID 624;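 active = fluorescence slope after compound addition differing from the mean of all screened samples at 99.7% confidence, in either direction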;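 also: slope of fluorescence ratio to pre-addition baseline per second over 15 to 24 s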); settings: thallium flux BTC fluorescence, at 10 µM, actives lie on both sides
Chain of Alpha-2C adrenergic receptor (Homo sapiens) (P18825 whole entry, looked up): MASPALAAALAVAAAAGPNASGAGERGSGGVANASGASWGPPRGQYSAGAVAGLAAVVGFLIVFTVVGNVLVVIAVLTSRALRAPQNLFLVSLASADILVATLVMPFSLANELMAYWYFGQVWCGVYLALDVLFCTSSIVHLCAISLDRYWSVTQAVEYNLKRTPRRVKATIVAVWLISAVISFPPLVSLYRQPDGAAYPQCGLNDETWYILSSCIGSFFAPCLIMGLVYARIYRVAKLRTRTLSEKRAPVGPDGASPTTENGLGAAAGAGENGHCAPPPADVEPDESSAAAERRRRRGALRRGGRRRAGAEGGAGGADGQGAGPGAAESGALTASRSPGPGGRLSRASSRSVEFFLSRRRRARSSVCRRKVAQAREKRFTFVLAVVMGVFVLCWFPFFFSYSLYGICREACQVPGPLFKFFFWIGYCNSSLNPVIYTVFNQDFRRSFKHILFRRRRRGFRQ

[8] = inhibitors of Chlamydomonas gravitaxis, primary screen, whole organism, Chlamydomonas reinhardtii, WT vs cilia-less mutant, absorbance, 96-well (AID 463189;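 active = inhibition at or above 50% relative to wild type and mutant plate controls; inactive = inhibition below 50%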;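 also: 0% = wild type cc124 cells in DMSO and 100% = ciliumless bld1 mutant cells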); settings: OD600 absorbance, 2 days, at 10 µM, stronger effect = higher value
[9] = inhibitors of larval lipid processing in zebrafish, primary screen, whole organism, PED6 fluorescence, gall bladder and intestine (AID 686;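 active = a full or partial loss of lipid-probe fluorescence in the fish gall bladder, intestine or both, judged by eye; inactive = no fluorescence loss, or compound toxic to the fish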;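 also: larvae 5 to 7 days old with five fish per well; signal comes from phospholipase A2 cleavage of quenched PED6 carried via bile; overnight exposure to compound and PED6 before scoring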); settings: Zebrafish larvae PED6 lipid processing, fluorescence scoring; screened at 20 µM (by protocol)
Method in brief: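 Also added: quenched phospholipase substrate PED6, 100 nM final, ingested by larvae; System: zebrafish larvae, 5-7 d; Quantity: 5 larvae per well; Compound: 20 µM single dose; Schedule: overnight compound and PED6 incubation; Read-out: visual per-well fluorescence inhibition score; Measured by: By-eye fluorescence microscopy; Medium: E3.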

[10] = measured here: cell density z-score
[11] = measured here: nuclear c-Myc green intensity z-score
[12] = measured here: nuclear pErk red intensity z-score, stronger effect = higher value

Row | SMILES | cell count [1] | inhibition [1] | inhibition [2] | nuclei count [2] | z-score [3, 10] | z-score [3, 11] | z-score [3, 12] | inhibition [4] | fluorescence slope [5] | NADPH fluorescence slope [6] | slope [7] | inhibition [8] | outcome [9]
1 | Cc1ccccc1N1C(=O)C2ON(c3ccccc3)C(c3ccncc3)C2C1=O (stereo unspecified) | 337 | -2.8% (inactive) | -88.7% (inactive) | 156% | -1.56 | -0.511 | 0.414 | -12.3% (inactive) | -0.445 (inactive) | -0.000127 (inactive) | 0.00538 (inactive) | -10.6% (inactive) | –
2 | CN1CCN(Cc2c(O)ccc3c(-c4ccccc4)cc(=O)oc23)CC1 | 362 | 6% (inactive) | -97.7% (inactive) | 124% | 0.437 | -1.09 | 0.493 | 1.48% (inactive) | -0.269 (inactive) | -2.1e-05 (inactive) | 0.00684 (inactive) | 8.71% (inactive) | –
3 | CC(=O)Nc1n[nH]c(S(=O)(=O)Cc2ccc(Cl)cc2Cl)n1 | 384 | 7.4% (inactive) | 5.6% (inactive) | 144% | -0.283 | -0.511 | -0.141 | -7.01% (inactive) | -0.401 (inactive) | -0.000133 (inactive) | 0.00491 (inactive) | 16.4% (inactive) | –
4 | CCOC(=O)N1CCN(/C=C(\C#N)c2nc3ccccc3s2)CC1 | 357 | -3.2% (inactive) | -5.3% (inactive) | 136% | 1.93 | 0.746 | -0.877 | 7.01% (inactive) | -0.404 (inactive) | -0.000116 (inactive) | 0.0139 (inactive) | -8.84% (inactive) | –
5 | CCCc1cc(=O)oc2c(CN3CCCC3)c(O)c(Cl)cc12 | 371 | -2.3% (inactive) | -95.9% (inactive) | 144% | 0.942 | -0.732 | 0.231 | 22.8% (inactive) | -0.172 (inactive) | -2.5e-06 (inactive) | 0.00449 (inactive) | -0.278% (inactive) | –
6 | O=C1C2ON(c3ccccc3)C(c3ccncc3)C2C(=O)N1c1ccccc1 (stereo unspecified) | 359 | -4.2% (inactive) | -13.9% (inactive) | 147% | 0.798 | -1.22 | 0.675 | -14% (inactive) | -0.419 (inactive) | -0.000134 (inactive) | 0.00494 (inactive) | 5.79% (inactive) | –
7 | c1ccc(-c2nc(NCC3CCCO3)c3ccccc3n2)nc1 (stereo unspecified) | 365 | 0% (inactive) | -106% (inactive) | 173% | 1.77 | -0.891 | -0.309 | -1.75% (inactive) | -0.436 (inactive) | -0.000131 (inactive) | 0.00509 (inactive) | 24.6% (inactive) | –
8 | Cc1ccc(N2C(=O)C3ON(c4ccccc4)C(c4ccncc4)C3C2=O)cc1 (stereo unspecified) | 381 | 1.9% (inactive) | -70.5% (inactive) | 142% | -0.368 | -0.198 | 0.0354 | -8.76% (inactive) | -0.416 (inactive) | -0.000456 (active) | 0.0052 (inactive) | 12.5% (inactive) | –
9 | COCCCNc1nc(-c2ccncc2)nc2ccccc12 | 419 | 1.9% (inactive) | -227% (inactive) | 126% | 1.01 | -0.929 | -0.825 | 18.2% (inactive) | -0.514 (inactive) | -8.3e-05 (inactive) | 0.00557 (inactive) | 138% (active) | –
10 | O=C1CC(N(O)C2CC(=O)N(Cc3ccccc3)C2=O)C(=O)N1Cc1ccccc1 (stereo unspecified) | 269 | -16.2% (inactive) | -15% (inactive) | 88.9% | -0.0667 | 1.6 | -0.253 | 3.5% (inactive) | -0.433 (inactive) | -5.6e-06 (inactive) | 0.0039 (inactive) | 13.4% (inactive) | –
11 | COC(=O)c1ccc(C2/C(=C(/O)c3ccc(OC)cc3)C(=O)C(=O)N2c2cc(C)on2)cc1 (stereo unspecified) | 311 | -11.6% (inactive) | -76.7% (inactive) | 138% | 0.558 | -1.16 | -1.06 | 1.6e-07% (inactive) | -0.466 (inactive) | -5.4e-05 (inactive) | 0.00772 (inactive) | -6.24% (inactive) | –
12 | C=CCOn1c(=O)c(-c2cc3ccccc3o2)[n+]([O-])c2ccccc21 | 536 | -1.4% (inactive) | -41.6% (inactive) | 144% | -0.342 | 0.414 | -0.0488 | -8.76% (inactive) | -0.123 (inactive) | 1.7e-05 (inactive) | 0.00548 (inactive) | 18.3% (inactive) | inactive
13 | CN(Cc1c(O)ccc2c1oc(=O)c1ccccc12)C1CCCCC1 | 585 | -2.8% (inactive) | 6.7% (inactive) | 172% | 0.636 | 0.684 | 0.214 | -4.27% (inactive) | -0.348 (inactive) | -7e-05 (inactive) | 0.00514 (inactive) | 3.79% (inactive) | inactive
14 | COc1ccc(-c2nnc3sc(COc4ccccc4)nn23)cc1 | 645 | -8.4% (inactive) | -95.8% (inactive) | 154% | -0.369 | -0.469 | -1.07 | 4.72% (inactive) | -0.445 (inactive) | -0.000151 (inactive) | 0.00767 (inactive) | 150% (active) | inactive

Source: PubChem BioAssay
